Five compounds from ChEMBL document CHEMBL1146459, “Production of biologically active taxoids by a callus culture of Taxus cuspidata” (2004) can be followed below.

The structures appear in SMILES notation.

Type in all cases: functional, A2780 ADR
The nature of experiment [1]: Reversal of multidrug resistance in human 2780AD cells assessed as [3H]vincristine accumulation at 0.1 ug/mL after 2 hrs relative to control. Put shortly:
(§1)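 Multidrug-resistant human ovarian cancer 2780AD cells were exposed to taxoids at 0.1, 1 or 10 µg/mL. Radiolabelled vincristine accumulated in the cells was measured as dpm/well, using means of triplicate determinations. Results are expressed as % of vincristine accumulated relative to the control experiment. They were also scored on a seven-level index according to the range of relative accumulation.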

Experiment [2] in a line: Reversal of multidrug resistance in human 2780AD cells assessed as [3H]vincristine accumulation at 1 ug/mL after 2 hrs relative to control. Put shortly: as §1
A short description of experiment [3]: Reversal of multidrug resistance in human 2780AD cells assessed as [3H]vincristine accumulation at 10 ug/mL after 2 hrs relative to control. The gist of the method:
as §1

Experiment [4] in a line: Reversal of multidrug resistance in human 2780AD cells assessed as [3H]vincristine accumulation at 0.1 ug/mL after 2 hrs relative to verapamil.
Experiment [5] in a line: Reversal of multidrug resistance in human 2780AD cells assessed as [3H]vincristine accumulation at 1 ug/mL after 2 hrs relative to verapamil.
The nature of experiment [6]: Reversal of multidrug resistance in human 2780AD cells assessed as [3H]vincristine accumulation at 10 ug/mL after 2 hrs relative to verapamil.

Take `C=C1[C@@H](OC(C)=O)CC[C@@]2(C)C[C@H](OC(C)=O)C3=C(C)C[C@H](OC(=O)C(C)C)[C@@H]([C@@H](OC(C)=O)[C@H]12)C3(C)C`: the Activity is listed as 96% in experiment [1]; 195% in experiment [2]; 522% in experiment [3]; 82% in experiment [4]; 95% in experiment [5]; 98% in experiment [6].

As to `C=C1[C@@H](OC(C)=O)CC[C@@]2(C)C[C@H](OC(C)=O)C3=C(C)C[C@H](OC(=O)CC)[C@@H]([C@@H](OC(C)=O)[C@H]12)C3(C)C`, the Activity in experiment [1] is 119%; in experiment [2], 295%; in experiment [3], 770%; in experiment [4], 102%; in experiment [5], 134%; in experiment [6], 145%.

As for `C=C1[C@@H](OC(C)=O)CC[C@@]2(C)C[C@H](OC(C)=O)C3=C(C)C[C@H](OC(C)=O)[C@@H]([C@@H](OC(C)=O)[C@H]12)C3(C)C` [TAXUYUNNANINE C], the Activity in experiment [1] was found to be 105%; in experiment [2], 155%; in experiment [3], 244%; in experiment [4] it was 91%; in experiment [5], 97%; in experiment [6], 78%.

In the case of `COc1ccc(CCN(C)CCCC(C#N)(c2ccc(OC)c(OC)c2)C(C)C)cc1OC` (configuration not stated) [VERAPAMIL], the Activity in experiment [1] is reported as 117%; in experiment [2], 207%; in experiment [3], 531%.

With `C=C1[C@@H](OC(C)=O)CC[C@@]2(C)C[C@H](OC(C)=O)C3=C(C)C[C@H](OC(=O)C(C)C(C)O)[C@@H]([C@@H](OC(C)=O)[C@H]12)C3(C)C` (some centres not stated) [YUNNANXANE], the Activity was determined as 112% in experiment [1]; 150% in experiment [2]; 234% in experiment [3]; 97% in experiment [4]; 94% in experiment [5]; 75% in experiment [6].
